Experimental data as given in ChEMBL document CHEMBL1123487, “Zwitterionic 3'-O-acyl derivatives of thymidine 5'-phosphate as potential sources of intracellular thymidine 5'-phosphate in cells in culture” (J Med Chem, 1986).
Where “and” joins values, the source holds several entries; their conditions need not be identical. Equal values may be shown once.

Columns and labels:
[1] = Compound was evaluated for the Hydrolysis rate in aqueous 50 mM Potassium Phosphate; format: ADME; conditions: aqueous potassium phosphate buffer
Procedure, shortened: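 5 mM ester in aqueous 50 mM potassium phosphate, pH 7.6, held at 37 °C. Release of free nucleotide followed by paper electrophoresis at pH 3.6 (thymidine release by silica TLC, UV inspection). log(residual ester) plotted against time; t1/2 read graphically from the linear pseudo-first-order plot.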

L929 [2] = test: Rate of incorporation of [3H]-dC into DNA in mouse L929 cells at 10e-4 concentration; units=cpm/hx 5*10e5 cells; format: functional
LM [3] = test: Effect (10e-3 M) on DNA synthesis in mouse LM(TK-) cells blocked in DNA synthesis with Aminopterin; format: functional
Procedure, shortened: (§1)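 LM(TK-) mouse fibroblasts, 5×10^5 or 1×10^6 per 6-cm dish, grown overnight in DMEM/10% FBS at 37 °C, 5% CO2. Blocked 3 h in medium with heat-inactivated serum, aminopterin 1 μg/mL, glycine and hypoxanthine 15 μg/mL each, no 5'-NH2-dT. Compounds diluted from 10 mM stocks in 50% ethanol-water; controls got vehicle. Recovery 2 h, then [3H]-dC 1 μCi/mL for 1–3 h. Cold 5% TCA-insoluble counts in duplicate; enhancement = rate with compound / rate in parallel controls.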

LM [4] = test: Effect (10e-5 M) on DNA synthesis in mouse LM(TK-) cells blocked in DNA synthesis with Aminopterin; format: functional; procedure, shortened: as §1
L929 [5] = test: Rate of incorporation of [3H]dC into DNA in mouse L929 cells at 10e-5 concentration; units=cpm/hx 5*10e5 cells; format: functional
Procedure, shortened: (§2)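 L929 cells seeded at 5×10^5 or 1×10^6 per dish in DMEM/10% FBS, overnight at 37 °C, 5% CO2. Blocked 3 h in medium with heat-inactivated serum, aminopterin 1 μg/mL, glycine and hypoxanthine 15 μg/mL each, and 1.0 mM 5'-NH2-dT. Test agent in the same medium for 2 h, then 1 μCi/mL [3H]dC for 1–3 h. Cold 5% TCA-insoluble counts in duplicate, scaled to cell counts.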

LM [6] = test: Effect (10e-6 M) on DNA synthesis in mouse LM(TK-) cells blocked in DNA synthesis with Aminopterin; format: functional
Procedure, shortened: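 LM(TK-) fibroblasts seeded and cultured overnight. Blocked 3 h in heat-inactivated-serum medium with aminopterin 1 μg/mL, glycine and hypoxanthine 15 μg/mL, no 5'-NH2-dT. Compound diluted from 10 mM stock in 50% ethanol-water and applied 2 h. Then [3H]dC 1 μCi/mL; acid-insoluble radioactivity measured in duplicate. Effect expressed as incorporation rate relative to parallel vehicle controls.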

LM [7] = test: Effect (10e-4 M) on DNA synthesis in mouse LM(TK-) cells blocked in DNA synthesis with Aminopterin; format: functional; procedure, shortened: as §1
L929 [8] = test: Rate of incorporation of [3H]dC into DNA in mouse L929 cells at 10e-6 concentration; units=cpm/hx 5*10e5 cells; format: functional; procedure, shortened: as §2
L929 [9] = test: Stimulation of DNA synthesis in L929 cells in the presence of 5'-NH2-dT; format: functional, Mus musculus
L929 [10] = test: Stimulation of DNA synthesis in L929 cells in the absence of 5'-NH2-dT; format: functional, Mus musculus
Procedure, shortened: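 L929 cells blocked 3 h with aminopterin medium. 5'-NH2-dT (1.0 mM) was left out of the 2 h recovery medium that held the compound. Labelled with [3H]-dC 1 μCi/mL; TCA-insoluble incorporation (cpm/h per 5×10^5 cells) compared with parallel control cultures.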

LM [11] = test: Effect on DNA synthesis in mouse LM(TK-) cells blocked in DNA synthesis with Aminopterin at 10e-4 M; format: functional; procedure, shortened: as §1
L929 [12] = test: Rate of incorporation of [3H]dC into DNA in mouse L929 cells at 10e-4 concentration; units=cpm/hx 5*10e5 cells; format: functional

CCN(CC)CC[N+](CC)(CC)CCCC(=O)O[C@H]1C[C@H](n2cc(C)c(=O)[nH]c2=O)O[C@@H]1CO.Cl.[Cl-]
half-life [1]: 28 h

Cc1cn([C@H]2C[C@H](O)[C@@H](CO)O2)c(=O)[nH]c1=O [DOXRIBTIMINE]
Incorporation rate (L929 [2]): 28200 c.p.m. hr-1 | Incorporation rate (LM [3]): 213 c.p.m. hr-1 | Incorporation rate (LM [4]): 204 c.p.m. hr-1 | Incorporation rate (L929 [5]): 2937 c.p.m. hr-1 | Incorporation rate (LM [6]): 185 c.p.m. hr-1 | Incorporation rate (LM [7]): 228 c.p.m. hr-1 and 251 c.p.m. hr-1 | Incorporation rate (L929 [8]): 465 c.p.m. hr-1

CC(=O)O[C@H]1C[C@H](n2cc(C)c(=O)[nH]c2=O)O[C@@H]1CO
half-life [1]: 135 h

CC[N+](CC)(CC)CCC[N+](CC)(CC)CCCCC(=O)O[C@H]1C[C@H](n2cc(C)c(=O)[nH]c2=O)O[C@@H]1COP(=O)([O-])[O-]
half-life [1]: 72 h

CC[N+](CC)(CC)CC[N+](CC)(CC)CCCCC(=O)O[C@H]1C[C@H](n2cc(C)c(=O)[nH]c2=O)O[C@@H]1COP(=O)([O-])[O-]
Incorporation rate (L929 [9]): 808 c.p.m. hr-1 | Incorporation rate (L929 [2]): 673 c.p.m. hr-1 and 1103 c.p.m. hr-1 | Incorporation rate (L929 [10]): 5462 c.p.m. hr-1 | Incorporation rate (LM [11]): 171 c.p.m. hr-1

CC[N+](CC)(CC)CCCC[N+](CC)(CC)CCCCC(=O)O[C@H]1C[C@H](n2cc(C)c(=O)[nH]c2=O)O[C@@H]1COP(=O)([O-])[O-]
half-life [1]: 85 h | Incorporation rate (L929 [9]): 1135 c.p.m. hr-1 | Incorporation rate (L929 [2]): 1356 c.p.m. hr-1 and 1299 c.p.m. hr-1 | Incorporation rate (L929 [10]): 7462 c.p.m. hr-1 | Incorporation rate (LM [7]): 204 c.p.m. hr-1 and 147 c.p.m. hr-1

CCN(CC)CC[N+](CC)(CC)CCCC(=O)O[C@H]1C[C@H](n2cc(C)c(=O)[nH]c2=O)O[C@@H]1COP(=O)([O-])O
half-life [1]: 28 h

Cc1cn([C@H]2C[C@H](O)[C@@H](COP(=O)(O)O)O2)c(=O)[nH]c1=O [THYMIDINE MONOPHOSPHATE]
Incorporation rate (LM [3]): 596 c.p.m. hr-1 and 668 c.p.m. hr-1 and 837 c.p.m. hr-1 | Incorporation rate (LM [4]): 323 c.p.m. hr-1 and 256 c.p.m. hr-1 | Incorporation rate (LM [7]): 381 c.p.m. hr-1 and 295 c.p.m. hr-1

CCN(CC)CCCC[N+](CC)(CC)CCCCC(=O)O[C@H]1C[C@H](n2cc(C)c(=O)[nH]c2=O)O[C@@H]1COP(=O)([O-])O
Incorporation rate (L929 [12]): 782 c.p.m. hr-1 and 821 c.p.m. hr-1

CCN(CC)CCC[N+](CC)(CC)CCCCC(=O)O[C@H]1C[C@H](n2cc(C)c(=O)[nH]c2=O)O[C@@H]1COP(=O)([O-])O
half-life [1]: 74 h | Incorporation rate (L929 [2]): 605 c.p.m. hr-1 and 504 c.p.m. hr-1

CC[N+](CC)(CC)CCCC[N+](CC)(CC)CCCCC(=O)O[C@H]1C[C@H](n2cc(C)c(=O)[nH]c2=O)O[C@@H]1CO.[Cl-].[Cl-]
half-life [1]: 87 h
